This is an account of results in PMC3483883 (Bioorganic & medicinal chemistry letters, 2012).

Data set [1] concerns Leishmania donovani (axenic amastigotes). Briefly: Antiprotozoal activity against L. donovani axenic amastigotes. Type of data set: cell-based. The settings on record: read-out: Leishmania donovani IC50.
For data set [2], the target named is T1, hTopIB (Homo sapiens, UniProt P11387).
T1 sequence (P11387 1-765): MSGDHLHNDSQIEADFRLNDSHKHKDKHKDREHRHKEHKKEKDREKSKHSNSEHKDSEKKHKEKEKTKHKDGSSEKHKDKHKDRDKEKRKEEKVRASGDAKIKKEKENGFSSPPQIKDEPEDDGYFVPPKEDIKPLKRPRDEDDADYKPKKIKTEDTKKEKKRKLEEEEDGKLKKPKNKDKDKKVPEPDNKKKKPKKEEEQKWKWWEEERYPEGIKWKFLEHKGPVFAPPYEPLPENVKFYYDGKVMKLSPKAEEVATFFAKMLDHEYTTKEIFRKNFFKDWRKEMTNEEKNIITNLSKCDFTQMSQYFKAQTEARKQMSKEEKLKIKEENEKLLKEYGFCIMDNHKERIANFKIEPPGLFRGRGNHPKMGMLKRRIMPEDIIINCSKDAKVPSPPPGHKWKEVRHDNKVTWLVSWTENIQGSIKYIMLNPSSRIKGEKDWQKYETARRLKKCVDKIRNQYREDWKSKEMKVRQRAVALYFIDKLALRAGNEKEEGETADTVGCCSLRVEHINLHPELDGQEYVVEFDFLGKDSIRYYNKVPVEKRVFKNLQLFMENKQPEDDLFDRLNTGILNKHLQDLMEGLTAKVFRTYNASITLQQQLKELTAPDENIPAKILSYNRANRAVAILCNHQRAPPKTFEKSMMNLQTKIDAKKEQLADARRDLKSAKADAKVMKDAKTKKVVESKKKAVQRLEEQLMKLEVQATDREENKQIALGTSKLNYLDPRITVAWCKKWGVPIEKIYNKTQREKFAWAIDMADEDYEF
Briefly: Supercoiled plasmid DNA TopIB-mediated cleavage assay, hTopIB. It is filed as biochemical. The conditions noted are these: 100 μM.

For data set [3], the target named is T2, LdTopIB (Leishmania donovani, UniProt A0A3Q8IHS4+Q8WQM6). Briefly: Plasmid DNA relaxation assay, LdTopIB. It is filed as biochemical.
Data set [4] has as its target T1, hTopIB. Briefly: Plasmid DNA relaxation assay, hTopIB. Type of data set: biochemical.
The subject of data set [5] is Leishmania donovani, Trypanosoma brucei rhodesiense, Trypanosoma cruzi. Briefly: Antiprotozoal activity against all the studied protozoa. Type of data set: cell-based. The conditions noted are these: read-out: IC50 values against all the studied protozoa. The method, boiled down:
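In vitro growth-inhibition IC50 against L. donovani, T. cruzi and T. b. rhodesiense. Values are averages of at least two independent assays, each run in duplicate. Reference drugs in the same set are melarsoprol, benznidazole, miltefosine and podophyllotoxin.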

The target in data set [6] is T2, LdTopIB. Briefly: Supercoiled plasmid DNA TopIB-mediated cleavage assay, LdTopIB. Type of data set: biochemical.
The test system of data set [7] is Trypanosoma brucei rhodesiense (bloodstream forms). Briefly: Antiprotozoal activity against T. brucei rhodesiense bloodstream forms. Type of data set: cell-based. The conditions noted are these: read-out: Trypanosoma brucei rhodesiense IC50.
The nature of a further data set: L6 cell cytotoxicity. It is filed as cell-based. The conditions noted are these: rat, L6 cells (rat skeletal myoblasts).
Data set [8] deals with L. infantum promastigotes. Briefly: Activity against L. infantum promastigotes. It is filed as cell-based. The conditions noted are these: Leishmania infantum, read-out: IC50 against L. infantum promastigotes.
Data set [9] relates to Murine macrophages BALB/c. Briefly: Toxicity against BALB/c murine macrophages. Type of data set: cell-based. The conditions noted are these: Mus musculus, Macrophage, read-out: Murine macrophages BALB/c IC50.
Data set [10] concerns fluconazole resistant Candida albicans strains. The settings on record: series of strains; cited from earlier work.
For another data set, the target named is leukotriene B4 ω-oxidase. The settings on record: read-out: IC50 leukotriene B4 ω-oxidase; suicide inhibitor; cited from earlier work.
The subject of data set [11] is L. infantum promastigotes. The conditions noted are these: 400 μM, 24 h.

On to `CCCCCCCCCCCCCC#CC(=O)O` [2-HDA, 2-hexadecynoic acid], for which the IC50 in data set [1] was 17.8 µM; in [5] it was 17.8 to 83.6 µM; in data set [7], 83.6 µM; in the data set “L6 cell cytotoxicity” it was 340 µM; in data set [8], 14.9 µM; in data set [9] it was greater than 100 µM. Further, on hTopIB [2], the “inhibition of hTopIB” value is listed as “no inhibition”. Further, the EC50 – broadly, the concentration at which the effect is half-maximal – on LdTopIB [3] is 28.7 ± 1.3 µM; at hTopIB [4], greater than 100 µM. The “inhibition of hTopIB at 100 μM” value on hTopIB [4] was “neither 2-TDA nor 2-HDA was inhibitory”. Further, on LdTopIB [6] (100 μM), the “inhibition of catalytic activity of LdTopIB” value is “inhibits the catalytic activity”. For the same compound, the “enzymatic activity of LdTopIB after pre-incubation” value on LdTopIB [6] (pre-incubated 15 min with 100 μM before DNA and CPT) is listed as “fully inhibited”.
As to `CCCCCCCCCCCCCCCC#CC(=O)O` [2-ODA, 2-octadecynoic acid], the EC50 at LdTopIB [3] amounted to 5.3 ± 0.7 µM.
`CCCCCCCCCCCC#CC(=O)O` [2-TDA, 2-tetradecynoic acid]: the concentration giving a half-maximal response (EC50) at LdTopIB [3] was determined as 67.8 ± 1.1 µM. At hTopIB [4], the EC50 is greater than 100 µM and the “inhibition of hTopIB at 100 μM” value is “neither 2-TDA nor 2-HDA was inhibitory”. The IC50 in [5] was in the range of 24.7 to 255 µM.
Turning to `CCCCCCCCCCCC#CCCCCC(=O)O` [6-ODA, 6-octadecynoic acid], the “IC50 against fluconazole resistant Candida albicans strains” value in [10] is 0.45 to 0.65 µg/mL.
As for `C#CCCCCCCCCCCCCCCCC(=O)O` [17-ODA, 17-octadecynoic acid], the IC50 at leukotriene B4 ω-oxidase was less than 5 µM.
The compound `CC[C@@]1(O)C(=O)OCc2c1cc1n(c2=O)Cc2cc3ccccc3nc2-1` [CPT, camptothecin, reference compound] gave an EC50 at LdTopIB [3] of 0.67 ± 0.08 µM.
As to `Nc1nc(N)nc(Nc2ccc([As]3SCC(CO)S3)cc2)n1` (stereo not shown) [Melarsoprol, reference compound], in [7], the IC50 amounted to 0.0075 µM.
For the compound `OO` [hydrogen peroxide], the “apoptotic cells (Annexin-V-FITC)” value in data set [11] was “positive test”.
